Results as given in ChEMBL document CHEMBL4033681, “Lipase-catalyzed kinetic resolution as key step in the synthesis of enantiomerically pure σ ligands with 2-benzopyran structure” (Bioorg Med Chem, 2017).
The source made the active and inactive calls. No cut-off for these calls is given here.

Legend:
[1] = biological target: T1, Sigma intracellular receptor 2 (Rattus norvegicus) (UniProt Q5U3Y7); experiment: Displacement of [3H]DTG from sigma-2 receptor in rat liver membranes at 1 uM after 120 mins by microbeta scintillation counting method relative to control; format: cell membranes; conditions: Membrane
T1 sequence (whole entry): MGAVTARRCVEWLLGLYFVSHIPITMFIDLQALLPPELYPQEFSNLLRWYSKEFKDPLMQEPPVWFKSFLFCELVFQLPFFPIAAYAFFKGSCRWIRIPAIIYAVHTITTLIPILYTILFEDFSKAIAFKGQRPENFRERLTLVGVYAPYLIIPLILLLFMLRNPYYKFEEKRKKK
Outline: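 Rat liver homogenate was the receptor source, labelled with [³H]-di-o-tolylguanidine. Excess (+)-pentazocine was added to mask σ1 sites.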

[2] = Displacement of [3H]-(+)-MK-801 from NMDA receptor PCP binding site in pig brain cortex membranes after 120 mins by microbeta scintillation counting method; format: cell membranes, Sus scrofa
[3] = biological target: T2, Sigma intracellular receptor 2 (Rattus norvegicus, UniProt Q5U3Y7); experiment: Displacement of [3H]DTG from sigma-2 receptor in rat liver membranes after 120 mins by microbeta scintillation counting method; format: cell membranes, Membrane
T2 sequence (Q5U3Y7 whole entry): T1 sequence (whole entry)

Yarrowia lipolytica [4] = experiment: Inhibition of Yarrowia lipolytica DSM 1345 sterol-delta8/delta7-isomerase assessed as change in sterol pattern at 4 ug/ml after 48 hrs by GC-MS analysis
Outline: (§1)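 Cellular assay in the model yeast Yarrowia lipolytica, with compounds at 4 µg/mL. Both growth and the sterol pattern were monitored as read-outs of fungal sterol-Δ8/Δ7-isomerase inhibition.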

Yarrowia lipolytica [5] = experiment: Growth inhibition of Yarrowia lipolytica DSM 1345 at 4 ug/ml; format: functional; outline: as §1
[6] = biological target: 3-beta-hydroxysteroid-Delta(8),Delta(7)-isomerase (Homo sapiens) (UniProt Q15125); experiment: Inhibition of sterol-delta8/delta7-isomerase in human HL60 cells assessed as accumulation of cholesta-8,14-dienol at 50 uM after 24 hrs; format: cell-based
Chain of 3-beta-hydroxysteroid-Delta(8),Delta(7)-isomerase (Homo sapiens) (Q15125 whole entry): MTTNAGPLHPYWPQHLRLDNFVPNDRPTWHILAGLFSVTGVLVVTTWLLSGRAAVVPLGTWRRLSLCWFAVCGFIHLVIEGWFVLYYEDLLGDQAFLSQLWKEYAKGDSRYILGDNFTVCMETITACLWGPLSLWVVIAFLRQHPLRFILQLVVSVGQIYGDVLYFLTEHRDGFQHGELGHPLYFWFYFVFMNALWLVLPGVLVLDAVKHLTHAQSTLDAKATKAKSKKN
Outline: (§2)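 HL-60 cells were screened for inhibition of post-squalene cholesterol-biosynthesis enzymes. Sterol pattern was checked at 1 µM test concentration, and cholesta-8,14-dienol accumulation was examined at 50 µM.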

[7] = biological target: 3-beta-hydroxysteroid-Delta(8),Delta(7)-isomerase (Homo sapiens) (UniProt Q15125); experiment: Inhibition of sterol-delta8/delta7-isomerase in human HL60 cells assessed as change in sterol pattern at 1 uM after 24 hrs; format: cell-based; outline: as §2
[8] = biological target: Sigma non-opioid intracellular receptor 1 (Cavia porcellus, UniProt Q60492); experiment: Displacement of [3H]-(+)-pentazocine from sigma-1 receptor in guinea pig brain membranes after 120 mins by microbeta scintillation counting method; format: cell membranes, Membrane
Chain of Sigma non-opioid intracellular receptor 1 (Q60492 whole entry): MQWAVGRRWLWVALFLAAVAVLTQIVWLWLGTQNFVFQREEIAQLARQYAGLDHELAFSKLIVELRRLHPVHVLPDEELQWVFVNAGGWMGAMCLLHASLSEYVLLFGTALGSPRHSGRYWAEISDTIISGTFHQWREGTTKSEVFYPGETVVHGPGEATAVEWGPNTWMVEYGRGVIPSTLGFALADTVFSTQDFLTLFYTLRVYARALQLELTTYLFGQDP

Structure (SMILES) | IC50 [2] [nM] | Ki [3] [nM] | Ki [8] [nM] | also measured
OCC[C@H]1Cc2ccccc2C2(CCN(CC3CCCCC3)CC2)O1 | > 10000 | 510 | – | –
OCC[C@@H]1Cc2ccccc2C2(CCN(CC3CCCCC3)CC2)O1 | > 10000 | 614 | – | –
OCCC1Cc2ccccc2C2(CCN(CCCc3ccccc3)CC2)O1 (racemic) | – | – | – | inhibition (Yarrowia lipolytica [4]): inactive; growth inhibition (GI) (Yarrowia lipolytica [5]): inactive; inhibition [6]: Active; inhibition [7]: inactive
CCCCCCCCN1CCC2(CC1)OC(CCO)Cc1ccccc12 (racemic) | – | – | – | inhibition (Yarrowia lipolytica [4]): inactive; growth inhibition (GI) (Yarrowia lipolytica [5]): inactive; inhibition [6]: Active; inhibition [7]: inactive
COC(=O)C[C@H]1Cc2ccccc2[C@@H](CCN2CCC(c3ccccc3)CC2)O1 | > 10000 | 525 | 33 | –
FCC[C@@H]1OC2(CCN(Cc3ccccc3)CC2)c2ccccc21 | – | – | 2.3 | –
COC(=O)C[C@@H]1Cc2ccccc2[C@H](CCN2CCC(c3ccccc3)CC2)O1 | > 10000 | 32 | 43 | –
COC(=O)C[C@@H]1Cc2ccccc2[C@H](CCN2CCCCC2)O1 | > 10000 | – | 860 | inhibition [1]: 39%
FCC[C@H]1OC2(CCN(Cc3ccccc3)CC2)c2ccccc21 | – | – | 0.57 | –
COC(=O)C[C@H]1Cc2ccccc2[C@@H](CCN2CCCCC2)O1 | > 10000 | – | 556 | inhibition [1]: 13%
COC(=O)CC1Cc2ccccc2C(CCN2CCC(c3ccccc3)CC2)O1 (racemic) | – | – | – | inhibition (Yarrowia lipolytica [4]): inactive; growth inhibition (GI) (Yarrowia lipolytica [5]): inactive; inhibition [6]: Active; inhibition [7]: inactive

Further lines, with some results ahead:

IC50 [2] [nM] | Ki [3] [nM] | Ki [8] [nM] | Structure (SMILES) | also measured
> 10000 | – | – | OCC[C@@H]1Cc2ccccc2C2(CCN(Cc3ccccc3)CC2)O1 | inhibition [1]: 9%
> 10000 | – | – | OCC[C@H]1Cc2ccccc2C2(CCN(Cc3ccccc3)CC2)O1 | inhibition [1]: 21%
> 10000 | 68 | 24 | CCCCCCCCN1CCC2(CC1)O[C@@H](CCO)Cc1ccccc12 | –
> 10000 | 519 | – | OCC[C@@H]1Cc2ccccc2C2(CCN(CCCc3ccccc3)CC2)O1 | –
> 10000 | 1220 | – | OCC[C@H]1Cc2ccccc2C2(CCN(CCCc3ccccc3)CC2)O1 | –
> 10000 | 260 | 56 | CCCCCCCCN1CCC2(CC1)O[C@H](CCO)Cc1ccccc12 | –
